Test results from ChEMBL document CHEMBL1208778, “Synthesis and anti-cancer activity of chalcone linked imidazolones” (2010).
Calls of active or inactive are those of the source. The rule behind the calls is not given here.

Columns and labels:
Type in all cases: functional
SF-539 = experiment: Growth inhibition of human SF539 cells
In short: (§1)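 Five-dose testing was run within the NCI (Bethesda) in vitro Anticancer Screen Program on a panel of 53 human tumour cell lines from nine cancer types. Growth inhibition is reported as GI50.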

HCC 2998 = experiment: Growth inhibition of human HCC2998 cells; in short: as §1
A549 = experiment: Growth inhibition of human A549 cells; in short: as §1
NCI-H322M = experiment: Growth inhibition of human NCI-H322M cells; in short: as §1
K562 = experiment: Growth inhibition of human K562 cells; in short: as §1
KM12 = experiment: Growth inhibition of human KM12 cells; in short: as §1
Malme-3M = experiment: Growth inhibition of human MALME-3M cells; in short: as §1
CAKI-1 = experiment: Growth inhibition of human Caki1 cells; in short: as §1
SW-620 = experiment: Growth inhibition of human SW620 cells
In short: (§2)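 Compounds that passed a preliminary screen were tested at five doses in the NCI (Bethesda) in vitro Anticancer Screen Program against a 53-line human tumour panel spanning leukemia, lung, colon, CNS, melanoma, ovarian, renal, prostate and breast. Growth inhibition is reported as GI50.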

U-251 = experiment: Growth inhibition of human U251 cells; in short: as §2
M14 = experiment: Growth inhibition of human M14 cells; in short: as §1
NCI-H460 = experiment: Growth inhibition of human NCI-H460 cells; in short: as §1
SNB-19 = experiment: Growth inhibition of human SNB19 cells; in short: as §2
MCF7 [1] = experiment: Cell cycle arrest in human MCF7 cells assessed as accumulation at G2/M phase at 10 uM after 24 hrs by FACS analysis
In short: (§3)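 MCF-7 breast carcinoma cells were exposed to 10 µM test compound for 24 h, with DMSO as the vehicle control. Cell-cycle distribution was read by FACS as the percentage of cells in G0, G1, S and G2/M.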

MCF7 [2] = experiment: Growth inhibition of human MCF7 cells; in short: as §1
SNB-75 = experiment: Growth inhibition of human SNB75 cells; in short: as §2
EKVX = experiment: Growth inhibition of human EKVX cells; in short: as §1
MCF7 [3] = experiment: Cell cycle arrest in human MCF7 cells assessed as accumulation at G0 phase at 30 uM after 24 hrs by FACS analysis
In short: (§4)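 MCF-7 cells were treated at 30 µM for 24 h alongside a DMSO control. Fractions in G0, G1, S and G2/M phases were measured by FACS, and values are means of three experiments.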

RXF 393 = experiment: Growth inhibition of human RXF393 cells; in short: as §1
UACC-257 = experiment: Growth inhibition of human UACC257 cells; in short: as §2
NCI-H23 = experiment: Growth inhibition of human NCI-H23 cells; in short: as §1
SN12C = experiment: Growth inhibition of human SN12C cells; in short: as §2
T47D = experiment: Growth inhibition of human T47D cells; in short: as §2
PC-3 = experiment: Growth inhibition of human PC3 cells; in short: as §1
UACC-62 = experiment: Growth inhibition of human UACC62 cells; in short: as §2
ACHN = experiment: Growth inhibition of human ACHN cells; in short: as §1
Hs-578T = experiment: Growth inhibition of human Hs 578T cells; in short: as §1
NCI-H522 = experiment: Growth inhibition of human NCI-H522 cells; in short: as §1
MCF7 [4] = experiment: Cell cycle arrest in human MCF7 cells assessed as accumulation at S phase at 10 uM after 24 hrs by FACS analysis; in short: as §3
MCF7 [5] = experiment: Cell cycle arrest in human MCF7 cells assessed as accumulation at G1 phase at 10 uM after 24 hrs by FACS analysis; in short: as §3
LOX IMVI = experiment: Growth inhibition of human LOXIMVI cells; in short: as §1
SF-295 = experiment: Growth inhibition of human SF295 cells; in short: as §1
NCI-H226 = experiment: Growth inhibition of human NCI-H226 cells; in short: as §1
UO-31 = experiment: Growth inhibition of human UO31 cells; in short: as §2
NCI/ADR-RES = experiment: Growth inhibition of human NCI/ADR-RES cells; in short: as §1
SF-268 = experiment: Growth inhibition of human SF268 cells; in short: as §1
MCF7 [6] = experiment: Cell cycle arrest in human MCF7 cells assessed as accumulation at S phase at 30 uM after 24 hrs by FACS analysis; in short: as §4
MCF7 [7] = experiment: Cell cycle arrest in human MCF7 cells assessed as accumulation at G1 phase at 30 uM after 24 hrs by FACS analysis; in short: as §4
OVCAR-3 = experiment: Growth inhibition of human OVCAR-3 cells; in short: as §1
MDA-MB-231 = experiment: Growth inhibition of human MDA-MB-231 cells; in short: as §1
OVCAR-4 = experiment: Growth inhibition of human OVCAR4 cells; in short: as §1
MCF7 [8] = experiment: Cell cycle arrest in human MCF7 cells assessed as accumulation at G0 phase at 10 uM after 24 hrs by FACS analysis; in short: as §3
HCT-15 = experiment: Growth inhibition of human HCT15 cells; in short: as §1
SK-MEL-2 = experiment: Growth inhibition of human SK-MEL-2 cells; in short: as §1
[9] = Growth inhibition of human RPMI8266 cells; in short: as §1
A498 = experiment: Growth inhibition of human A498 cells; in short: as §1
HCT-116 = experiment: Growth inhibition of human HCT116 cells; in short: as §1
BT-549 = experiment: Growth inhibition of human BT549 cells; in short: as §1
OVCAR-8 = experiment: Growth inhibition of human OVCAR8 cells; in short: as §1
786-0 = experiment: Growth inhibition of human 786-0 cells; in short: as §1
SK-OV-3 = experiment: Growth inhibition of human SKOV3 cells; in short: as §2
SK-MEL-5 = experiment: Growth inhibition of human SK-MEL-5 cells; in short: as §1
COLO 205 = experiment: Growth inhibition of human COLO205 cells; in short: as §1
TK-10 = experiment: Growth inhibition of human TK10 cells; in short: as §2
MCF7 [10] = experiment: Cell cycle arrest in human MCF7 cells assessed as accumulation at G2/M phase at 30 uM after 24 hrs by FACS analysis; in short: as §4
HOP-62 = experiment: Growth inhibition of human HOP62 cells; in short: as §1
SK-MEL-28 = experiment: Growth inhibition of human SK-MEL-28 cells; in short: as §1
HT-29 = experiment: Growth inhibition of human HT-29 cells; in short: as §1
MDA-MB-435 = experiment: Growth inhibition of human MDA-MB-435 cells; in short: as §1
OVCAR-5 = experiment: Growth inhibition of human OVCAR5 cells; in short: as §1

- GI50 (HCC 2998): 1.92 µM
- GI50 (A549): 3.03 µM
- GI50 (NCI-H322M): 3.61 µM
- GI50 (K562): 0.59 µM
- GI50 (SW-620): 1.03 µM
- GI50 (U-251): 1.23 µM
- GI50 (NCI-H460): 1.73 µM
- GI50 (MCF7 [2]): 0.47 µM
- GI50 (NCI-H23): 2 µM
- GI50 (T47D): 3.08 µM
- GI50 (PC-3): 2.63 µM
- GI50 (ACHN): 1.74 µM
- GI50 (NCI-H522): 1.05 µM
- GI50 (NCI-H226): 14.4 µM
- GI50 (OVCAR-3): 1.48 µM
- GI50 (MDA-MB-231): 4.19 µM
- GI50 (OVCAR-4): 3.77 µM
- GI50 (HCT-15): 1.89 µM
- GI50 (SK-MEL-2): 3.02 µM
- GI50 (HCT-116): 0.74 µM
- GI50 (BT-549): 1.52 µM
- GI50 (OVCAR-8): 2.32 µM
- GI50 (786-0): 1.59 µM
- GI50 (SK-OV-3): 5.12 µM
- GI50 (SK-MEL-5): 2.76 µM
- GI50 (COLO 205): 1.52 µM
- GI50 (SK-MEL-28): 1.61 µM
- GI50 (HT-29): 1.7 µM
- GI50 (MDA-MB-435): 2.11 µM
- GI50 (OVCAR-5): 4.38 µM
Compound: COc1cc(/C=C/C(=O)c2cccc(-n3cc(-c4cc(OC)c(OC)c(OC)c4)[nH]c3=O)c2)cc(OC)c1OC
- GI50 (SF-539): 3.12 µM
- GI50 (KM12): 1.12 µM
- GI50 (Malme-3M): 1.8 µM
- GI50 (CAKI-1): 2.89 µM
- GI50 (M14): 2.12 µM
- GI50 (SNB-19): 4.07 µM
- Activity (MCF7 [1]): 23.12%
- GI50 (SNB-75): 5.13 µM
- GI50 (EKVX): 9.47 µM
- Activity (MCF7 [3]): 39.7%
- GI50 (RXF 393): 1.62 µM
- GI50 (UACC-257): 2.22 µM
- GI50 (SN12C): 2.75 µM
- GI50 (UACC-62): 1.87 µM
- GI50 (Hs-578T): inactive
- Activity (MCF7 [4]): 25.65%
- Activity (MCF7 [5]): 47.6%
- GI50 (LOX IMVI): 1.23 µM
- GI50 (SF-295): 4.96 µM
- GI50 (UO-31): 0.96 µM
- GI50 (NCI/ADR-RES): 2.1 µM
- GI50 (SF-268): 2.2 µM
- Activity (MCF7 [6]): 7.85%
- Activity (MCF7 [7]): 42.7%
- Activity (MCF7 [8]): 3.63%
- GI50 [9]: 0.23 µM
- GI50 (A498): 20.3 µM
- GI50 (TK-10): 3 µM
- Activity (MCF7 [10]): 9.75%
- GI50 (HOP-62): 3.08 µM
